Measured values from different studies.
Compare with care: the assays were run in different laboratories. In brackets after ≈: the same amount, converted by molar mass.

CC1(C)CC[C@]2(NC(=O)NCCN3CCCC3)CC[C@]3(C)C(=CC[C@@H]4[C@@]5(C)CC[C@@H]6OC(C)(C)OC[C@@]6(C)[C@@H]5CC[C@]43C)[C@@H]2C1 — inhibition (Leishmania mexicana; parasite growth, resazurin; 50 µM, amastigote): 99.1%
Cc1ccc(-c2nc3ccccc3s2)cc1NC(=O)c1cc([N+](=O)[O-])c(NCCN)cc1Cl — EC50 (Leishmania mexicana; parasite growth; J774.A1; intracellular, amastigote): 250 nM
O=C(O)CN1C(=O)/C(=C/c2ccc(-c3ccc(N(c4ccccc4)c4ccccc4)cc3)cc2)NC1=S — MBC (Staphylococcus epidermidis; microbial killing, broth dilution; ATCC12228): 3.9 µg/mL (≈ 7.71 µM)
O=C(Nc1ccccc1-c1ccc(F)c(F)c1)c1nccnc1C(F)(F)F — EC50 (Verticillium; microbial growth): 11 µg/mL
CC1(C)CC[C@]2(C(=O)O)CC[C@]3(C)C(=CC[C@@H]4[C@@]5(C)CC[C@H](O[C@@H]6OC[C@H](O)[C@H](O)[C@H]6O)[C@@](C)(CO)[C@@H]5CC[C@]43C)[C@@H]2C1 — inhibition (Leishmania mexicana; parasite growth, resazurin; 50 µM, amastigote): 96.9%
O=C(Nc1cncc(-c2nc3ccccc3o2)c1)c1cc([N+](=O)[O-])c(N2CCNCC2)cc1Cl — EC50 (Leishmania mexicana; parasite growth; J774.A1; intracellular, amastigote): 750 nM
CC1(C)CC[C@]2(NC(=O)N3CCC[C@H]3CN3CCCC3)CC[C@]3(C)C(=CC[C@@H]4[C@@]5(C)CC[C@@H]6OC(C)(C)OC[C@@]6(C)[C@@H]5CC[C@]43C)[C@@H]2C1 — inhibition (Leishmania mexicana; parasite growth, resazurin; 50 µM, amastigote): 97.6%
Cc1ccc(-c2nc3ccccc3s2)cc1NC(=O)c1cc([N+](=O)[O-])c(N2CCCCC2)cc1Cl — EC50 (Leishmania mexicana; parasite growth; J774.A1; intracellular, amastigote): > 10000 nM
O=C1NC(=S)N/C1=C\c1c2ccccc2c(-c2ccc(N(c3ccccc3)c3ccccc3)cc2)c2ccccc12 — MIC (Staphylococcus epidermidis; microbial growth, broth dilution; ATCC12228): > 1000 µg/mL
